ChEMBL document CHEMBL1128484, “Cardioselective ammonium, phosphonium, and sulfonium analogues of alpha-tocopherol and ascorbic acid that inhibit in vitro and ex vivo lipid peroxidation and scavenge superoxide radicals” (J Med Chem, 1995)
Each block holds one molecule with its values, some of them ahead of it.

Columns and labels:
[1] = The reaction rate constant (K) by measuring competition with nitroblue tetrazolium of the superoxide radicals formed by xanthine oxidase/xanthine; assay type: ADME
Mus musculus [2] = species on record: Mus musculus; experiment: The ex vivo ID50 value was measured for lipid inhibition of autoxidation in mouse heart homogenate; assay type: functional; details: read-out: ID50 (the source's name)
Outline: (§1)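 Groups of five CD1 mice were dosed subcutaneously, and hearts were excised 1 h later. Frozen hearts were homogenized, diluted in potassium phosphate buffer and incubated at 37 °C for 2 h. The reaction was stopped on ice with HClO4 and centrifuged. The supernatant was heated with thiobarbituric acid at 100 °C for 15 min. TBARS were extracted into n-butanol and read by fluorescence (ex 515 nm, em 553 nm) against a malondialdehyde dimethylacetal standard. ID50 was taken from semilog plots of log dose versus percent of vehicle control, using at least four doses.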

Mus musculus [3] = species on record: Mus musculus; experiment: The in vitro IC50 value was measured for lipid inhibition of autoxidation in mouse heart homogenate; assay type: functional
Outline: (§2)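 Heart homogenate from untreated mice, diluted in potassium phosphate buffer. Test compound was added at several concentrations before 2 h incubation at 37 °C. The reaction was stopped on ice with HClO4, then heated with thiobarbituric acid at 100 °C for 15 min. TBARS were extracted into n-butanol and read by fluorescence (ex 515 nm, em 553 nm) against a malondialdehyde dimethylacetal standard. IC50 is 50% inhibition of TBARS formation.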

Rattus norvegicus = species on record: Rattus norvegicus; experiment: The IC50 value was measured for inhibition of lipid autoxidation in rat brain homogenate.; assay type: functional
Outline: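 Rat brain homogenate left to autoxidize with test compound present. The read-out is formation of thiobarbituric acid-reactive substances (TBARS). IC50 is the concentration that inhibits TBARS formation by 50%. Values are single or duplicate determinations, or means ± SD.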

Mus musculus [4] = species on record: Mus musculus; experiment: The ex vivo ID50 value was measured for inhibition of lipid autoxidation in mouse heart homogenate; assay type: functional; details: read-out: ID50 (the source's name); outline: as §1
Mus musculus [5] = species on record: Mus musculus; experiment: The in vitro IC50 value was measured for inhibition of lipid autoxidation in mouse heart homogenate; assay type: functional; outline: as §2
[6] = (§3) The reaction rate constant(K) by measuring competition with nitroblue tetrazolium of the superoxide radicals formed by xanthine oxidase/xanthine; assay type: ADME
[7] = as §3; assay type: functional
Mus musculus [8] = experiment: The ex vivo ID50 value was measured for inhibition of lipid autoxidation in mouse heart homogenate 1 hr after subcutaneous administration.; assay type: functional; details: sc, read-out: ID50 (the source's name); outline: as §1

Structure (SMILES): Cc1c(C)c2c(c(C)c1O)CC[C@@](C)(CC(=O)[N-][N+](C)(C)C)O2
IC50 (Rattus norvegicus; Rattus norvegicus, Brain): 9000 nM

Structure (SMILES): Cc1c(C)c2c(c(C)c1O)CCC(C)(C(=O)[N-][N+](C)(C)C)O2 (centres undefined)
IC50 (Rattus norvegicus; Rattus norvegicus, Brain): 14000 nM

Structure (SMILES): CCCCCCCCCCCCCCCCCCOC1=C([O-])C(C(O)C[N+](C)(C)C)OC1=O (centres undefined)
IC50 (Rattus norvegicus; Rattus norvegicus, Brain): > 20000 nM

Structure (SMILES): Cc1c(C)c2c(c(C)c1O)CC[C@](C)(CC(=O)[N-][N+](C)(C)C)O2
IC50 (Rattus norvegicus; Rattus norvegicus, Brain): 8000 nM

Structure (SMILES): Cc1c(C)c2c(c(C)c1O)CC[C@](C)(CC[N+](C)(C)C)O2.Cc1ccc(S(=O)(=O)[O-])cc1
K [1]: 18000 M⁻¹ s⁻¹
IC50 (Rattus norvegicus; Rattus norvegicus, Brain): 2200 nM

Structure (SMILES): O=C1O[C@H]([C@@H](O)CO)C(O)=C1O
K [7]: 350000 M⁻¹ s⁻¹

Structure (SMILES): Cc1c(C)c2c(c(C)c1O)CC[C@@](C)(CCC[C@H](C)CCC[C@H](C)CCCC(C)C)O2 [alpha-TOCHOPHEROL]
IC50 (Rattus norvegicus; Rattus norvegicus, Brain): 14000 nM

Structure (SMILES): Cc1c(C)c2c(c(C)c1O)CC[C@](C)(CC[P+](C)(C)C)O2
IC50 (Rattus norvegicus; Rattus norvegicus, Brain): 2000 nM

Structure (SMILES): Cc1c(C)c2c(c(C)c1O)CC[C@@](C)(CC[S+](C)C)O2
IC50 (Rattus norvegicus; Rattus norvegicus, Brain): 2000 nM

Structure (SMILES): Cc1c(C)c2c(c(C)c1O)CC[C@](C)(CC(=O)O)O2
IC50 (Rattus norvegicus; Rattus norvegicus, Brain): 14000 nM

Structure (SMILES): Cc1c(C)c2c(c(C)c1O)CC[C@@](C)(CC(=O)O)O2
IC50 (Rattus norvegicus; Rattus norvegicus, Brain): 17000 nM

Structure (SMILES): CCCCCCCCCCCCCCCCCCOC1=C(O)[C@@H](C(O)CO)OC1=O (some centres undefined)
K [6]: 21000 M⁻¹ s⁻¹
IC50 (Rattus norvegicus; Rattus norvegicus, Brain): 6000 nM

Structure (SMILES): Cc1c(C)c2c(c(C)c1O)CC[C@](C)(CCN(C)C)O2
IC50 (Rattus norvegicus; Rattus norvegicus, Brain): 1000 nM

Structure (SMILES): Cc1c(C)c2c(c(C)c1O)CC[C@](C)(CC[S+](C)C)O2
IC50 (Rattus norvegicus; Rattus norvegicus, Brain): 2000 nM

Structure (SMILES): C[N+](C)(C)CC(O)C1OC(=O)C(O)=C1[O-] (centres undefined)
K [1]: 600000 M⁻¹ s⁻¹
IC50 (Rattus norvegicus; Rattus norvegicus, Brain): > 200000 nM

Structure (SMILES): Cc1c(C)c2c(c(C)c1O)CC[C@@](C)(CCN(C)C)O2
IC50 (Rattus norvegicus; Rattus norvegicus, Brain): 1000 nM

Structure (SMILES): Cc1c(C)c2c(c(C)c1O)CC[C@@](C)(CC[P+](C)(C)C)O2
IC50 (Rattus norvegicus; Rattus norvegicus, Brain): 2000 nM

The next lines start with results.

K [1]: 800 M⁻¹ s⁻¹
Structure (SMILES): CSCCC1(C)CCc2c(C)c(O)c(C)c(C)c2O1 (centres undefined)
ED50 (Mus musculus [2]): > 150 µmol/kg
IC50 (Mus musculus [3]): 18 µM
IC50 (Rattus norvegicus; Rattus norvegicus, Brain): 3000 nM

K [1]: 27000 M⁻¹ s⁻¹
Structure (SMILES): Cc1c(C)c2c(c(C)c1O)CCC(C)(CCN(C)C)O2 (centres undefined)
ED50 (Mus musculus [4]): > 150 µmol/kg
IC50 (Mus musculus [5]): 19 µM

K [6]: 28000 M⁻¹ s⁻¹
Structure (SMILES): Cc1c(C)c2c(c(C)c1O)CCC(C)(CC(=O)[N-][N+](C)(C)C)O2 (centres undefined)
IC50 (Rattus norvegicus; Rattus norvegicus, Brain): 6000 nM

K [1]: 20000 M⁻¹ s⁻¹
Structure (SMILES): Cc1c(C)c2c(c(C)c1O)CCC(C)(C(=O)O)O2 (centres undefined) [TROLOX]
IC50 (Rattus norvegicus): 14000 nM

K [6]: 24000 M⁻¹ s⁻¹
Structure (SMILES): Cc1c(C)c2c(c(C)c1O)CCC(C)(CC[P+](C)(C)C)O2.[Br-] (centres undefined)
ED50 (Mus musculus [2]): 8 µmol/kg
IC50 (Rattus norvegicus; Rattus norvegicus, Brain): 2000 nM
IC50 (Mus musculus [5]): 10 µM

K [1]: 21000 M⁻¹ s⁻¹
Structure (SMILES): Cc1c(C)c2c(c(C)c1O)CC[C@@](C)(CC[N+](C)(C)C)O2.Cc1ccc(S(=O)(=O)[O-])cc1
IC50 (Rattus norvegicus; Rattus norvegicus, Brain): 2300 nM

K [6]: 22000 M⁻¹ s⁻¹
Structure (SMILES): CC[P+](CC)(CC)CCC1(C)CCc2c(C)c(O)c(C)c(C)c2O1.[Br-] (centres undefined)
ED50 (Mus musculus [2]): 7 µmol/kg
IC50 (Rattus norvegicus; Rattus norvegicus, Brain): 2000 nM
IC50 (Mus musculus [5]): 10 µM

K [6]: 21000 M⁻¹ s⁻¹
Structure (SMILES): Cc1c(C)c2c(c(C)c1O)CCC(C)(CC[S+](C)C)O2.Cc1ccc(S(=O)(=O)[O-])cc1 (centres undefined)
ED50 (Mus musculus [2]): 6 µmol/kg
IC50 (Rattus norvegicus; Rattus norvegicus, Brain): 2000 nM
IC50 (Mus musculus [5]): 7 µM

K [1]: 24000 M⁻¹ s⁻¹
Structure (SMILES): Cc1c(C)c2c(c(C)c1O)CCC(C)(CC[N+](C)(C)C)O2.Cc1ccc(S(=O)(=O)[O-])cc1 (centres undefined)
IC50 (Rattus norvegicus; Rattus norvegicus, Brain): 2600 nM
IC50 (Mus musculus [5]): 19 µM
ED50 (Mus musculus [8]): 11 µmol/kg
